XBP1 UPR activ: adaptive UPR (XBP1) activation | CHO-XBP1 luciferase reporter, IRE1-XBP1 UPR activation, luminescence; percent of tunicamycin response, DMSO as zero | activation, % at 20 µM | 330,000 tested, 0.33% active;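 active = versus positive control, 20 µM dose yields 30% or more activation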;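 also: 100% = tunicamycin at 10 µg/mL and 0% = DMSO only wells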
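Material: CHO-XBP1 cells stably carrying IRE1-XBP1-driven luciferase reporter | Medium: F12 with 10% serum | Compound dosing: 20 µM single concentration, DMSO 1% | Incubation: Overnight seeding at 37 °C, 6 h compound treatment at 37 °C | Detection: Steady-Glo luminescence read | Read-out basis: % activation of reporter signal versus tunicamycin and DMSO controls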
697 NFkB inh: lowers PMA/ionomycin-induced NF-kB signal in 697 B cells; 697 B-cell NF-kB luciferase reporter, 16 h; inhibition, % at 4 µM; 330,000 tested, 0.33% active; AID 435022; in the data active = inhibition above about 35%
CHOP UPR activ: apoptotic UPR (CHOP) activation; CHO-CHOP luciferase reporter, luminescence; percent of tunicamycin response over DMSO baseline; activation, % at 10 µM; 330,000 tested, 0.34% active;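 active = at 10 µM dose, activation of 40% or more, normalized to positive control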;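 also: 100% = tunicamycin at 10 µg/mL and 0% = DMSO alone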
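measured by = luciferase luminescence | assay system = CHO-CHOP cells, stable luciferase reporter of PERK-eIF2a-CHOP signalling | amount = 500 reporter cells seeded per well | timing = 6 h compound exposure at 37 °C after overnight seeding | controls = positive tunicamycin 10 µg/mL, negative DMSO alone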
CHOP inh: blocks CHOP induction under ER stress | AID 2732 | 220,000 tested, 3.8% active | inhibition, % at 10 µM | CHO-K1 CHOP-promoter luciferase, tunicamycin-induced, 15-18 h;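 active = compounds that reduced the stress-induced luciferase reporter signal by more than about 70% of percent inhibition, limit read from the data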;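 also: 0% = tunicamycin plus vehicle and 100% = wells without tunicamycin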
Jurkat NFkB inh: lowers PMA/ionomycin-induced NF-kB signal in Jurkat cells | PMA/ionomycin-induced NF-kB luciferase reporter, luminescence | inhibition, % at 4 µM | 330,000 tested, 0.53% active; in the data active = inhibition above about 50%
Jurkat NFkB conf: lowers PMA/ionomycin-induced NF-kB signal in Jurkat cells; shares compounds with Jurkat NFkB inh; Jurkat NF-kB luciferase, 16 h; inhibition, % at 4 µM; 2,700 tested, 27% active;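 active = inhibition reaching about 45% at 4 µM in either replicate, limit read from the data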;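 also: plate controls were PMA/ionomycin stimulated DMSO wells for no effect and unstimulated DMSO wells for full effect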
* marks the source's active call; other numbers are inactive results; . = no result shown. Shown is part of a subset that was picked to be rich in hits.

SMILES | XBP1 UPR activ | 697 NFkB inh | CHOP UPR activ | CHOP inh | Jurkat NFkB inh | Jurkat NFkB conf
C[C@@H]1CN([C@@H](C)CO)C(=O)c2cccc(NC(=O)C3CCCCC3)c2O[C@@H]1CN(C)C(=O)NC1CCCCC1 | -2 | -21 | -1 | . | 7 | .
Cc1ccc(-n2ncc3c(N4CCN(c5ccccc5)CC4)ncnc32)c(C)c1 | -7 | -39 | -6 | 84* | 60* | 39
CC(NC(=O)c1ccc(C(=O)c2ccccc2)cc1)c1ccc(S(N)(=O)=O)cc1 (configuration not stated) | -3 | 1 | 0 | . | -6 | .
COc1ccc(N2CCN(C(=O)CN3C(=O)NC4(CCCCC4C)C3=O)CC2)cc1 (configuration not stated) | -1 | 6 | 1 | . | 8 | .
COc1ccc2[nH]cc(S(=O)(=O)c3ccc(C(C)C)cc3)c(=O)c2c1 | -2 | 15 | -1 | 1 | 2 | .
COc1ccc(CNCC(=O)Nc2ccccc2-n2cccc2)cc1 | 2 | -28 | -2 | 10 | 68* | 13
O=C(COCc1cc(-c2ccc3c(c2)OCO3)on1)N1CCN(c2cccc(C(F)(F)F)c2)CC1 | -3 | -19 | -2 | . | 2 | .
CC(OC(=O)Cn1[nH]c(=O)c2ccccc2c1=O)C(=O)Nc1ccc(F)cc1Cl (configuration not stated) | 4 | 15 | 0 | . | -1 | .
CC(=O)[C@@]1(O)CCC2C3CC[C@H]4C[C@@H](O)CC[C@]4(C)C3CC[C@@]21C (some centres not stated) | -1 | -10 | 0 | . | 0 | .
Cc1ccc(O)c(NC(=O)CCC2CCCCC2)c1 | -2 | 3 | 2 | . | 64* | 40
Cc1cc(C)nc(S/C=C/C(=O)c2ccc(F)cc2)n1 | -6 | -155 | 12 | -22 | 70* | -1
Nc1nnc(SCC(=O)OCC(=O)c2ccccc2Br)s1 | -2 | -20 | -1 | -9 | -5 | .
COc1ccc(CCNC(=O)C2CC(=O)N(C3CCCCC3)C2)cc1OC (configuration not stated) | -2 | 1 | 0 | . | -3 | .
CCc1ccc(/C=N/NC(=O)c2cc(-c3ccncc3)nc3ccccc23)s1 | 19 | -75 | -1 | 32 | 63* | 50*
Cc1ccc(NC(=O)CCN2CCOCC2)cc1C | -2 | 7 | -1 | . | -2 | .
CCCCCCCCCCCCCCCC[n+]1ccc(C(N)=O)cc1 | -1 | -58 | 1 | 70* | 56* | 40
O=C(COC(=O)/C=C/c1ccc([N+](=O)[O-])cc1)NC1CCCCC1 | 2 | -27 | 0 | . | -13 | .
Nc1nc2n[nH]nc2c(=O)[nH]1 | -1 | -52 | 2 | . | 64* | 74*
CC(=O)N1c2ccc(S(=O)(=O)N3CCC(C(=O)Nc4cccc(C)n4)CC3)cc2CC1C (configuration not stated) | -3 | -7 | 2 | . | 54* | 50*
O=C(Nc1nnc(C2CC2)s1)c1cc(S(=O)(=O)N2CCCCC2)ccc1N1CCOCC1 | -2 | 3 | 0 | 3 | 4 | .
CN1C(=O)[C@H](Cc2ccc([N+](=O)[O-])cc2)NC1=S | -2 | -8 | -1 | . | 6 | .
CCc1ccc(-n2nc3cc(C)c(N)cc3n2)cc1 | -4 | -218 | 1 | . | -167 | -33
COC(=O)c1[nH]c2c(c1C)C(=O)CC(c1cccs1)C2 (configuration not stated) | 7 | 0 | -2 | . | 56* | 54*
COc1ccc(-c2nc(CSCC(=O)NCc3ccc4c(c3)OCO4)c(C)o2)cc1OC | -1 | 2 | 1 | 36 | -2 | .
NC(=O)c1ccc(NC(=O)CSc2nnc(-c3ccncc3)n2Cc2ccco2)cc1 | -1 | 16 | -1 | -16 | 14 | .
SMILES | XBP1 UPR activ | 697 NFkB inh | CHOP UPR activ | CHOP inh | Jurkat NFkB inh | Jurkat NFkB conf
Cc1ccsc1C(=O)N1CCN(C(=O)c2ccco2)CC1 | -2 | 18 | -2 | . | 8 | .
O/N=C/c1cccc[n+]1CCCCCC[n+]1ccccc1/C=N/O | -3 | -3 | -2 | . | 2 | .
Cc1ccc(-c2nnc(SCc3ccccc3F)o2)cc1 | -1 | -149 | 1 | 75* | -165 | -72
Brc1ccc(-c2cn3ccccc3n2)s1 | -7 | -245 | 0 | 36 | -166 | -102
O=C(NC(=S)NCc1ccccc1Cl)c1cccs1 | -2 | -20 | -1 | . | 3 | .
COc1cc(N=c2ssnc2Cl)c(OC)cc1Cl | -1 | 5 | 3 | -26 | -5 | .
CC(CC(=O)N(C)CC(=O)Nc1ccc(N2CCOCC2)cc1)c1ccccc1 (configuration not stated) | -2 | 8 | 0 | . | 31 | .
Cc1ccc(N(Cc2cc3ccccc3[nH]c2=O)S(=O)(=O)c2ccccc2)cc1 | 1 | -17 | -1 | 10 | 85* | 16
CS(=O)(=O)c1ccc(Cl)c(NC(=O)COc2ccc3c(c2)CCC3)c1 | 2 | -3 | 0 | . | 10 | .
Cc1noc(C)c1COc1ccc(CC(=O)NCc2ccccc2)cc1 | -2 | -58 | 2 | 10 | 62* | 47
COc1cccc(-c2cc(=O)c3cc(NC(=O)c4ccc(N(C)C)cc4)ccc3[nH]2)c1 | 20 | -111 | 1 | -87 | 87* | 57*
CNc1ccccc1C(C)(C)c1cc(-c2cccc(OC)c2)no1 | 1 | -27 | 4 | 48 | 51* | 27
CCOc1cc(C(=O)N/N=C/C(Br)=C/c2ccccc2)cc(OCC)c1OCC | 12 | -28 | 2 | 16 | 58* | 48
CC(C)C[C@H]1COCCS(=O)(=O)N1Cc1cccc(F)c1 | -1 | 21 | -2 | . | -1 | .
CCOC(=O)c1[nH]c(C)c(C(=O)Nc2cc(OC)ccc2OC)c1C | 13 | 7 | 2 | . | 70* | 46
O=C(Nc1ccc(F)cc1)Nc1nnc(-c2ccncc2)s1 | -1 | -53 | 5 | 47 | -5 | .
COc1ccc(CN2CCC(CO)(Cc3ccccc3C(F)(F)F)CC2)c(F)c1 | 0 | 8 | 0 | 19 | 7 | .
CCCCCCCCn1cnc2c(N)c(C)c(C)cc21 | 2 | 21 | 7 | 81* | 75* | 7
CCc1ccc(NC(=O)C(=S)NC2CCCCC2)cc1 | 2 | -133 | 3 | -27 | -182 | -76
O=C(Sc1cccc2cccnc12)c1ccccc1Br | 0 | -97 | 62* | . | 101* | 69*
COc1cccc(C(=O)/C=C/Nc2cc(C)ccc2O)c1 | 8 | -61 | 7 | . | 67* | -8
C#CCOCCOCCOCCNc1nc(N2CCN(C(=O)CCCCCCCCCCNC(=O)[C@H](CCCCN)n3cc(C)nn3)CC2)nc(N2CCN(C(=O)CCCCCCCCCCNC(=O)[C@@H]([C@H](C)O)n3cc(C)nn3)CC2)n1 | 3 | -4 | 0 | . | 10 | .

Compound activity deposited in PubChem by several laboratories.
